Reference: ChEMBL document CHEMBL4052826, “Design and Synthesis of Novel Reactive Oxygen Species Inducers for the Treatment of Pancreatic Ductal Adenocarcinoma” (J Med Chem, 2018)
Activity calls are given as the source filed them. The calls are words filed in the database; no cut-off is given here.

What was measured:
MIA PaCa-2 [1] = test: Cytotoxicity against human MIAPaCa2 cells assessed as decrease in cell proliferation after 72 hrs in presence of NAC by MTT assay; format: functional, cell-based
Procedure, shortened: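 MIA PaCa-2 cells were treated for 72 h with compound in the presence of 5 mM NAC. Viability was read by MTT (final 300 μg/mL, 3 h, A570). Mean ± SD of three independent experiments.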

BXPC-3 = test: Cytotoxicity against human BxPC3 cells assessed as decrease in cell proliferation after 72 hrs by MTT assay; format: functional, cell-based; conditions: BXPC-3, 72 h
Procedure, shortened: (§1)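 MTT assay. Cells (3000–8000/well) attached overnight in RPMI1640 with 10% FBS; the GR line was kept with 200 nM gemcitabine. Serial dilutions (30 nM–10 μM for most lines) were applied for 72 h. MTT was added at a final 300 μg/mL for 3 h at 37°C, formazan was dissolved in DMSO and A570 read. Inhibition = (1 − OD treated/OD control) × 100. IC50 given as mean ± SD, three independent experiments.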

PANC-1 = test: Cytotoxicity against human PANC1 cells assessed as decrease in cell proliferation after 72 hrs by MTT assay; format: functional, cell-based; conditions: PANC-1, 72 h; procedure, shortened: as §1
MIA PaCa-2 [2] = test: Cytotoxicity against human MIAPaCa2 cells assessed as decrease in cell proliferation after 72 hrs by MTT assay; format: functional, cell-based; conditions: MIA PaCa-2, 72 h; procedure, shortened: as §1
MIA PaCa-2 [3] = test: Inhibition of mtDNA transcription from HSP2 promoter in human MIAPaCa2 cells after 4 hrs by Bru-seq analysis; format: functional, cell-based
Procedure, shortened: (§2)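 MIA PaCa-2 cells were seeded at 4×10^6 per 10 cm dish and treated the next day for 4 h, with DMSO as control. Bromouridine (2 mM final) was added for the last 30 min. Total RNA was isolated in TRIZOL, and Bru-labelled RNA was immunocaptured, made into cDNA libraries and deep-sequenced. Read-out was nascent signal across mitochondrial heavy-strand (HSP2) and light-strand (LSP) transcripts.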

MIA PaCa-2 [4] = test: Inhibition of mtDNA transcription from LSP promoter in human MIAPaCa2 cells after 4 hrs by Bru-seq analysis; format: functional, cell-based; procedure, shortened: as §2
MIA PaCa-2 [5] = test: Cytotoxicity against gemcitabine-resistant human MIAPaCa2 cells assessed as decrease in cell proliferation after 72 hrs by MTT assay; format: functional, cell-based; conditions: MIA PaCa-2, 72 h; procedure, shortened: as §1
[6] = Cytotoxicity against HPDEC assessed as decrease in cell proliferation after 72 hrs by MTT assay; format: cell-based; conditions: Homo sapiens; procedure, shortened: as §1
[7] = Induction of compound colloidal behavior
[8] = Induction of compound aggregation
MIA PaCa-2 [9] = test: Induction of reactive oxygen species generation in human MIAPaCa2 cells at 1.1 to 10 uM after 24 hrs in presence of NAC by H2DCFDA reactivity assay; format: functional, cell-based
Procedure, shortened: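 H2DCFDA assay. Trypsinized MIA PaCa-2 cells in suspension were loaded with 20 μM H2DCFDA for 30 min at 37°C, washed and plated at 20,000/well. After 30 min they were treated with compound at 10, 3.3 or 1.1 μM. Fluorescence was read at 493/523 nm over time. DMSO basal and unstained controls were included. NAC pretreatment, where used, was 5 mM for 30 min. Duplicates, three independent experiments.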

Structure (SMILES) | IC50 (BXPC-3) [µM] | IC50 (PANC-1) [µM] | IC50 (MIA PaCa-2 [2]) [µM] | also measured
OO | – | – | – | Activity (MIA PaCa-2 [1]): inactive
Cc1ccc(-c2ccc(NC3=CC(=O)c4ncncc4C3=O)cc2F)cc1 | 5 | 4.8 | 4.6 | –
O=C1C(Nc2ccc(Oc3ccccc3)cc2)=CC(=O)c2ncncc21 | 3.6 | 1.8 | 3.7 | –
Nc1cccc(C(=O)NCCC[P+](c2ccccc2)(c2ccccc2)c2ccccc2)c1 | > 30 | > 30 | > 30 | –
COc1ccc(NC2=CC(=O)c3ncncc3C2=O)cc1 | 1.7 | 0.8 | 1.9 | –
CC[C@@]1(O)C(=O)OCc2c1cc1n(c2=O)Cc2cc3ccccc3nc2-1 | – | – | – | inhibition (MIA PaCa-2 [3]): inactive; inhibition (MIA PaCa-2 [4]): inactive
O=C1C=CC(=O)c2ncncc21 | 19.4 | 18 | 9.4 | –
O=C1C(Nc2ccc(CO)cc2)=CC(=O)c2ncncc21 | 5.7 | 1 | 3.5 | –
O=C1C(Nc2ccc(-c3ccc(F)cc3)cc2)=CC(=O)c2ncncc21 | 4.4 | 3.2 | 3.5 | –
COc1cc(NC2=CC(=O)c3ncncc3C2=O)cc(OC)c1 | 16.3 | 7.2 | 7.7 | –
COc1cc(NC2=CC(=O)c3ncncc3C2=O)cc(OC)c1OC | 1.6 | 0.8 | 1.5 | IC50 (MIA PaCa-2 [5]): 2 µM; IC50 [6]: 3.2 µM; Activity [7]: Active; Activity [8]: Active; Activity (MIA PaCa-2 [9]): inactive; Activity (MIA PaCa-2 [1]): inactive
COc1ccc(-c2ccc(NC3=CC(=O)c4ncncc4C3=O)cc2)cc1 | 3.5 | 2.3 | 2.1 | –
O=C(NCCC[P+](c1ccccc1)(c1ccccc1)c1ccccc1)c1ccc(NC2=CC(=O)c3ncncc3C2=O)cc1 | 21.5 | 11.7 | 15.3 | IC50 (MIA PaCa-2 [5]): 17.7 µM; IC50 [6]: 18.3 µM
